The source made the active and inactive calls. The calls are words filed in the database; no cut-off is given here.
Tests used:
HEp-2 = assay: Cytotoxicity against human Hep2 cells after 72 hrs by MTT assay; assay type: functional, cell-based; settings: HEp-2, 72 h
Outline: (§1)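 MTT assay: 3000 cells/well seeded, compound added next day, each concentration in quadruplicate, 72 h at 37 °C; medium replaced with 20 µg MTT/well for 4 h, formazan dissolved in DMSO, OD 545 nm. […] Fibroblasts: normal skin fibroblasts from donor, DMEM/10% FBS, used at 32 and 36 population doublings.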

[1] = Cytotoxicity against cisplatin-resistant human CA3ST cells after 72 hrs by MTT assay; assay type: functional, cell-based; outline: as §1
SW-620 = assay: Cytotoxicity against human SW620 cells after 72 hrs by MTT assay; assay type: functional, cell-based; settings: SW-620, 72 h; outline: as §1
RT-112 = assay: Cytotoxicity against human RT112 cells after 72 hrs by MTT assay; assay type: functional, cell-based; settings: RT-112, 72 h; outline: as §1
[2] = Therapeutic index, ratio IC50 for human HeLa cells to IC50 for normal human fibroblasts; assay type: cell-based; settings: HeLa cells versus normal human fibroblasts, read-out: Ratio IC50
Outline: (§2)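 IC50 values came from an MTT assay. Cells were seeded at 3000 per well and dosed the next day, with each concentration in quadruplicate. After 72 h at 37 °C, MTT (20 µg/well) was added for 4 h; formazan was dissolved in DMSO and read at 545 nm. Each experiment was done three times. Normal skin fibroblasts were used at 32 and 36 population doublings. T.I. = tumor-cell IC50 / fibroblast IC50.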

[3] = Therapeutic index, ratio IC50 for human SW480 cells to IC50 for normal human fibroblasts; assay type: cell-based; settings: SW480 cells versus normal human fibroblasts, read-out: Ratio IC50; outline: as §2
[4] = Therapeutic index, ratio IC50 for human RT112 cells to IC50 for normal human fibroblasts; assay type: cell-based, RT-112; settings: RT112 cells versus normal human fibroblasts, read-out: Ratio IC50; outline: as §2
HeLa [5] = assay: Cell cycle arrest in human HeLa cells assessed as accumulation at G0/G1 phase at 0.78 uM after 24 hrs by propidium iodide staining -based flow cytometry (reference value: 60.6 %); assay type: functional
Outline: (§3)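 HeLa seeded at 100 000 cells/well, treated next day with 0.78, 7 or 21 µM for 24, 48 or 72 h. Adherent plus floating cells collected, PBS-washed, fixed overnight in 70% ethanol at −20 °C, RNase A 30 µg/ml 1 h RT, propidium iodide 16.7 µg/ml 30 min dark; DNA content by flow cytometry, phase percentages including subG1 reported.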

HeLa [6] = assay: Cell cycle arrest in human HeLa cells assessed as accumulation at G0/G1 phase at 7 uM after 24 hrs by propidium iodide staining -based flow cytometry (reference value: 60.6 %); assay type: functional; outline: as §3
HeLa [7] = assay: Cell cycle arrest in human HeLa cells assessed as accumulation at S phase at 7 uM after 24 hrs by propidium iodide staining -based flow cytometry (reference value: 27.7 %); assay type: functional; outline: as §3
HeLa [8] = assay: Cell cycle arrest in human HeLa cells assessed as accumulation at S phase at 21 uM after 24 hrs by propidium iodide staining -based flow cytometry(reference value: 27.7 %); assay type: functional; outline: as §3
HeLa [9] = assay: Cell cycle arrest in human HeLa cells assessed as accumulation at G2/M phase at 0.78 uM after 24 hrs by propidium iodide staining -based flow cytometry (reference value: 11.7 %); assay type: functional; outline: as §3
HeLa [10] = assay: Cell cycle arrest in human HeLa cells assessed as accumulation at subG1 phase at 0.78 uM after 24 hrs by propidium iodide staining -based flow cytometry (reference value: 9.4 %); assay type: functional; outline: as §3
HeLa [11] = assay: Cell cycle arrest in human HeLa cells assessed as accumulation at G0/G1 phase at 0.78 uM after 48 hrs by propidium iodide staining -based flow cytometry (reference value: 63.8 %); assay type: functional; outline: as §3
HeLa [12] = assay: Cell cycle arrest in human HeLa cells assessed as accumulation at G0/G1 phase at 7 uM after 48 hrs by propidium iodide staining -based flow cytometry (reference value: 63.8 %); assay type: functional; outline: as §3
HeLa [13] = assay: Cell cycle arrest in human HeLa cells assessed as accumulation at S phase at 7 uM after 48 hrs by propidium iodide staining -based flow cytometry (reference value: 26.3 %); assay type: functional; outline: as §3
HeLa [14] = assay: Cell cycle arrest in human HeLa cells assessed as accumulation at G2/M phase at 0.78 uM after 48 hrs by propidium iodide staining -based flow cytometry (reference value: 9.9 %); assay type: functional; outline: as §3
HeLa [15] = assay: Cell cycle arrest in human HeLa cells assessed as accumulation at G2/M phase at 7 uM after 48 hrs by propidium iodide staining -based flow cytometry (reference value: 9.9 %); assay type: functional; outline: as §3
HeLa [16] = assay: Cell cycle arrest in human HeLa cells assessed as accumulation at G2/M phase at 21 uM after 48 hrs by propidium iodide staining -based flow cytometry (reference value: 9.9 %); assay type: functional; outline: as §3
HeLa [17] = assay: Cell cycle arrest in human HeLa cells assessed as accumulation at subG1 phase at 0.78 uM after 48 hrs by propidium iodide staining -based flow cytometry (reference value: 8.5 %); assay type: functional; outline: as §3
HeLa [18] = assay: Cell cycle arrest in human HeLa cells assessed as accumulation at subG1 phase at 7 uM after 48 hrs by propidium iodide staining -based flow cytometry (reference value: 8.5 %); assay type: functional; outline: as §3
HeLa [19] = assay: Cell cycle arrest in human HeLa cells assessed as accumulation at G0/G1 phase at 7 uM after 72 hrs by propidium iodide staining -based flow cytometry (reference value: 66.9 %); assay type: functional; outline: as §3
HeLa [20] = assay: Cell cycle arrest in human HeLa cells assessed as accumulation at S phase at 21 uM after 72 hrs by propidium iodide staining -based flow cytometry (reference value: 23.5 %); assay type: functional; outline: as §3
HeLa [21] = assay: Cell cycle arrest in human HeLa cells assessed as accumulation at subG1 phase at 0.78 uM after 72 hrs by propidium iodide staining -based flow cytometry (reference value: 7.2 %); assay type: functional; outline: as §3
HeLa [22] = assay: Cell cycle arrest in human HeLa cells assessed as accumulation at subG1 phase at 7 uM after 72 hrs by propidium iodide staining -based flow cytometry (reference value: 7.2 %); assay type: functional; outline: as §3
HeLa [23] = assay: Induction of CHOP expression in human HeLa cells at 0.09 to 7 uM after 48 hrs by Western blot analysis; assay type: functional, cell-based
Outline: (§4)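 Log-phase HeLa exposed to a concentration series for 48 h, or to 7 µM over a time course. Extracts resolved on 10% SDS gels, blotted to nitrocellulose, blocked 5% milk; anti-CHOP 1:1000 in 5% BSA overnight at 4 °C, HRP secondary 1:5000 2 h RT, ECL detection; ERK2 reprobe as loading control.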

HeLa [24] = assay: Induction of CHOP expression in human HeLa cells at 7 uM up to 8 hrs by Western blot analysis; assay type: functional, cell-based; outline: as §4
HeLa [25] = assay: Cell cycle arrest in human HeLa cells assessed as accumulation at subG1 phase after 24 to 72 hrs by propidium iodide staining -based flow cytometry; assay type: functional; outline: as §3
HeLa [26] = assay: Induction of apoptotis in human HeLa cells assessed as cleavage of procaspase 8 at 7 uM after 48 hrs by Western blot analysis; assay type: functional, cell-based
Outline: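 HeLa cells were treated for 48 h at 7 µM and analysed by Western blot (10% SDS gels, nitrocellulose, HRP secondary, ECL, ERK2 loading control) for cleavage of apoptotic proteins. Antibodies: anti-PARP 1:4000; anti-caspase-3 and anti-caspase-8 1:1000; rabbit polyclonal anti-caspase-9 1:1000.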

CC(=O)N(/N=N/c1ccc([N+](=O)[O-])cc1Cl)c1ccc([N+](=O)[O-])cc1Cl
IC50 (HEp-2): 620 nM
IC50 [1]: 630 nM
IC50 (SW-620): 450 nM
IC50 (RT-112): 7200 nM
selectivity ratio [2]: 0.045
selectivity ratio [3]: 0.038
selectivity ratio [4]: 0.514
Activity (HeLa [5]): 74.4%
Activity (HeLa [6]): 69.3%
Activity (HeLa [7]): 20.8%
Activity (HeLa [8]): 20.2%
Activity (HeLa [9]): 10.5%
Activity (HeLa [10]): 8.7%
Activity (HeLa [11]): 74.5%
Activity (HeLa [12]): 76.2%
Activity (HeLa [13]): 14.2%
Activity (HeLa [14]): 7%
Activity (HeLa [15]): 9.6%
Activity (HeLa [16]): 11.9%
Activity (HeLa [17]): 15.8%
Activity (HeLa [18]): 23.8%
Activity (HeLa [19]): 77.1%
Activity (HeLa [20]): 12.6%
Activity (HeLa [21]): 17.6%
Activity (HeLa [22]): 33%
Activity (HeLa [23]): Active
Activity (HeLa [24]): inactive
Activity (HeLa [25]): Dose-dependent effect
Activity (HeLa [26]): Active

Source: ChEMBL document CHEMBL1806465, “Synthesis and biological evaluation of 4-nitro-substituted 1,3-diaryltriazenes as a novel class of potent antitumor agents” (Eur J Med Chem, 2011)
